Test results published in ChEMBL document CHEMBL3576819, “Design, synthesis, biological evaluation and molecular docking studies of phenylpropanoid derivatives as potent anti-hepatitis B virus agents” (Eur J Med Chem, 2015).
Values belong to the compound of their own block, whether it stands above or below them.

What was measured:
[1] = tested on: Hepatitis B virus; assay: Antiviral activity against Hepatitis B virus infected in human HepG2.2.15 cells assessed as inhibition of HBsAg secretion at 150 uM after 6 days by ELISA; assay type: functional; conditions: HepG2 2.2.15, 144 h
Procedure, shortened: (§1)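 HepG2.2.15 cells (MEM, 10% FBS, 380 µg/ml G418) seeded at 1×10^5 cells/ml, held 24 h at 37 °C, then treated with various drug concentrations; medium with drug renewed every 3 d for up to 9 d. Culture medium sampled on days 3, 6 and 9, stored at -20 °C, and assayed for secreted antigen. Lamivudine as positive control; IC50 = 50% inhibition of secretion; means of at least two experiments.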

[2] = tested on: Hepatitis B virus; assay: Antiviral activity against Hepatitis B virus infected in human HepG2.2.15 cells assessed as inhibition of HBeAg secretion at 150 uM after 9 days by ELISA; assay type: functional; conditions: HepG2 2.2.15, 216 h; procedure, shortened: as §1
[3] = Selectivity index, ratio of CC50 for human HepG2.2.15 cells to IC50 for Hepatitis B virus infected in human HepG2.2.15 cells assessed as inhibition of HBeAg secretion; assay type: functional
Procedure, shortened: (§2)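 Selectivity index computed as CC50/IC50, with CC50 from cell death of HepG2.2.15 cells after 9 days of treatment (OD 450 nm) and IC50 from 50% inhibition of HBeAg or HBsAg secretion in the same cells; medium with drug renewed every 3 d.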

[4] = tested on: Hepatitis B virus; assay: Antiviral activity against Hepatitis B virus infected in human HepG2.2.15 cells assessed as inhibition of HBeAg secretion at 37.5 uM after 9 days by ELISA; assay type: functional; conditions: HepG2 2.2.15, 216 h; procedure, shortened: as §1
[5] = tested on: Hepatitis B virus; assay: Antiviral activity against Hepatitis B virus infected in human HepG2.2.15 cells assessed as inhibition of HBsAg secretion at 300 uM after 3 days by ELISA; assay type: functional; conditions: HepG2 2.2.15, 72 h; procedure, shortened: as §1
[6] = tested on: Hepatitis B virus; assay: Antiviral activity against Hepatitis B virus infected in human HepG2.2.15 cells assessed as inhibition of HBeAg secretion at 75 uM after 6 days by ELISA; assay type: functional; conditions: HepG2 2.2.15, 144 h; procedure, shortened: as §1
[7] = tested on: Hepatitis B virus; assay: Antiviral activity against Hepatitis B virus infected in human HepG2.2.15 cells assessed as cell survival at 37.5 uM after 9 days (reference value: 100%); assay type: functional; conditions: HepG2 2.2.15, 216 h
Procedure, shortened: (§3)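 HepG2.2.15 cells (MEM, 10% FBS, 380 µg/ml G418, 37 °C, 5% CO2) seeded at 1×10^5 cells/ml, cultured 24 h, then exposed to various drug concentrations; drug-containing medium renewed every 3 d. OD read at 450 nm after 9 days; percent cell death calculated; CC50 = concentration killing 50% of cells. Means of at least two experiments.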

[8] = tested on: Hepatitis B virus; assay: Antiviral activity against Hepatitis B virus infected in human HepG2.2.15 cells assessed as inhibition of HBeAg secretion at 300 uM after 6 days by ELISA; assay type: functional; conditions: HepG2 2.2.15, 144 h; procedure, shortened: as §1
[9] = tested on: Hepatitis B virus; assay: Antiviral activity against Hepatitis B virus infected in human HepG2.2.15 cells assessed as inhibition of HBeAg secretion by ELISA; assay type: functional, organism-based; conditions: HepG2 2.2.15; procedure, shortened: as §1
[10] = tested on: Hepatitis B virus; assay: Antiviral activity against Hepatitis B virus infected in human HepG2.2.15 cells assessed as inhibition of HBeAg secretion at 75 uM after 3 days by ELISA; assay type: functional; conditions: HepG2 2.2.15, 72 h; procedure, shortened: as §1
[11] = tested on: Hepatitis B virus; assay: Antiviral activity against Hepatitis B virus infected in human HepG2.2.15 cells assessed as cell survival at 75 uM after 9 days (reference value: 100%); assay type: functional; conditions: HepG2 2.2.15, 216 h; procedure, shortened: as §3
[12] = tested on: Hepatitis B virus; assay: Antiviral activity against Hepatitis B virus infected in human HepG2.2.15 cells assessed as inhibition of HBsAg secretion at 75 uM after 6 days by ELISA; assay type: functional; conditions: HepG2 2.2.15, 144 h; procedure, shortened: as §1
[13] = tested on: Hepatitis B virus; assay: Antiviral activity against Hepatitis B virus infected in human HepG2.2.15 cells assessed as inhibition of HBeAg secretion at 300 uM after 3 days by ELISA; assay type: functional; conditions: HepG2 2.2.15, 72 h; procedure, shortened: as §1
[14] = tested on: Hepatitis B virus; assay: Antiviral activity against Hepatitis B virus infected in human HepG2.2.15 cells assessed as inhibition of HBsAg secretion at 37.5 uM after 6 days by ELISA; assay type: functional; conditions: HepG2 2.2.15, 144 h; procedure, shortened: as §1
[15] = tested on: Hepatitis B virus; assay: Antiviral activity against Hepatitis B virus infected in human HepG2.2.15 cells assessed as inhibition of HBsAg secretion at 75 uM after 3 days by ELISA; assay type: functional; conditions: HepG2 2.2.15, 72 h; procedure, shortened: as §1
[16] = tested on: Hepatitis B virus; assay: Antiviral activity against Hepatitis B virus infected in human HepG2.2.15 cells assessed as inhibition of HBsAg secretion at 37.5 uM after 3 days by ELISA; assay type: functional; conditions: HepG2 2.2.15, 72 h; procedure, shortened: as §1
[17] = tested on: Hepatitis B virus; assay: Antiviral activity against Hepatitis B virus infected in human HepG2.2.15 cells assessed as cell survival at 300 uM after 9 days (reference value: 100%); assay type: functional; conditions: HepG2 2.2.15, 216 h; procedure, shortened: as §3
[18] = tested on: Hepatitis B virus; assay: Antiviral activity against Hepatitis B virus infected in human HepG2.2.15 cells assessed as inhibition of HBeAg secretion at 75 uM after 9 days by ELISA; assay type: functional; conditions: HepG2 2.2.15, 216 h; procedure, shortened: as §1
[19] = Selectivity index, ratio of CC50 for human HepG2.2.15 cells to IC50 for Hepatitis B virus infected in human HepG2.2.15 cells assessed as inhibition of HBsAg secretion; assay type: functional; procedure, shortened: as §2
[20] = tested on: Hepatitis B virus; assay: Antiviral activity against Hepatitis B virus infected in human HepG2.2.15 cells assessed as cell survival at 150 uM after 9 days (reference value: 100%); assay type: functional; conditions: HepG2 2.2.15, 216 h; procedure, shortened: as §3
[21] = tested on: Hepatitis B virus; assay: Antiviral activity against Hepatitis B virus infected in human HepG2.2.15 cells assessed as inhibition of HBsAg secretion at 300 uM after 6 days by ELISA; assay type: functional; conditions: HepG2 2.2.15, 144 h; procedure, shortened: as §1
[22] = tested on: Hepatitis B virus; assay: Antiviral activity against Hepatitis B virus infected in human HepG2.2.15 cells assessed as inhibition of HBeAg secretion at 37.5 uM after 6 days by ELISA; assay type: functional; conditions: HepG2 2.2.15, 144 h; procedure, shortened: as §1
[23] = tested on: Hepatitis B virus; assay: Antiviral activity against Hepatitis B virus infected in human HepG2.2.15 cells assessed as inhibition of HBsAg secretion at 37.5 uM after 9 days by ELISA; assay type: functional; conditions: HepG2 2.2.15, 216 h; procedure, shortened: as §1
[24] = tested on: Hepatitis B virus; assay: Antiviral activity against Hepatitis B virus infected in human HepG2.2.15 cells assessed as inhibition of HBsAg secretion at 300 uM after 9 days by ELISA; assay type: functional; conditions: HepG2 2.2.15, 216 h; procedure, shortened: as §1
[25] = tested on: Hepatitis B virus; assay: Antiviral activity against Hepatitis B virus infected in human HepG2.2.15 cells assessed as inhibition of HBsAg secretion at 75 uM after 9 days by ELISA; assay type: functional; conditions: HepG2 2.2.15, 216 h; procedure, shortened: as §1
[26] = tested on: Hepatitis B virus; assay: Antiviral activity against Hepatitis B virus infected in human HepG2.2.15 cells assessed as inhibition of HBeAg secretion at 150 uM after 3 days by ELISA; assay type: functional; conditions: HepG2 2.2.15, 72 h; procedure, shortened: as §1
[27] = tested on: Hepatitis B virus; assay: Antiviral activity against Hepatitis B virus infected in human HepG2.2.15 cells assessed as inhibition of HBsAg secretion by ELISA; assay type: functional, organism-based; conditions: HepG2 2.2.15; procedure, shortened: as §1
[28] = tested on: Hepatitis B virus; assay: Antiviral activity against Hepatitis B virus infected in human HepG2.2.15 cells assessed as inhibition of HBsAg secretion at 150 uM after 3 days by ELISA; assay type: functional; conditions: HepG2 2.2.15, 72 h; procedure, shortened: as §1
[29] = tested on: Hepatitis B virus; assay: Antiviral activity against Hepatitis B virus infected in human HepG2.2.15 cells assessed as inhibition of HBeAg secretion at 150 uM after 6 days by ELISA; assay type: functional; conditions: HepG2 2.2.15, 144 h; procedure, shortened: as §1
[30] = Cytotoxicity against human HepG2.2.15 cells assessed as cell death after 9 days by MTT assay; assay type: cell-based, HepG2 2.2.15; procedure, shortened: as §3
[31] = tested on: Hepatitis B virus; assay: Antiviral activity against Hepatitis B virus infected in human HepG2.2.15 cells assessed as inhibition of HBsAg secretion at 150 uM after 9 days by ELISA; assay type: functional; conditions: HepG2 2.2.15, 216 h; procedure, shortened: as §1
[32] = tested on: Hepatitis B virus; assay: Antiviral activity against Hepatitis B virus infected in human HepG2.2.15 cells assessed as inhibition of HBeAg secretion at 300 uM after 9 days by ELISA; assay type: functional; conditions: HepG2 2.2.15, 216 h; procedure, shortened: as §1
[33] = tested on: Hepatitis B virus; assay: Antiviral activity against Hepatitis B virus infected in human HepG2.2.15 cells assessed as inhibition of HBeAg secretion at 37.5 uM after 3 days by ELISA; assay type: functional; conditions: HepG2 2.2.15, 72 h; procedure, shortened: as §1

IC50 [9]: 202 µM
IC50 [27]: 191 µM
SMILES: COc1ccc(/C=C/C(=O)O/N=C/c2ccco2)cc1OC
inhibition at 150 µM [1]: 44.2%
inhibition at 150 µM [2]: 43.7%
Ratio CC50/IC50 [3]: 3.1
inhibition at 37.5 µM [4]: 27%
inhibition at 300 µM [5]: 47.2%
inhibition at 75 µM [6]: 27.9%
viability at 37.5 µM [7]: 128%
inhibition at 300 µM [8]: 48.8%
inhibition at 75 µM [10]: 18.2%
viability at 75 µM [11]: 120%
inhibition at 75 µM [12]: 36.5%
inhibition at 300 µM [13]: 41.8%
inhibition at 37.5 µM [14]: 20.8%
inhibition at 75 µM [15]: 33.6%
inhibition at 37.5 µM [16]: 19.9%
viability at 300 µM [17]: 103%
inhibition at 75 µM [18]: 37.3%
Ratio CC50/IC50 [19]: 3.26
viability at 150 µM [20]: 114%
inhibition at 300 µM [21]: 53.8%
inhibition at 37.5 µM [22]: 20%
inhibition at 37.5 µM [23]: 21.2%
inhibition at 300 µM [24]: 55%
inhibition at 75 µM [25]: 39.4%
inhibition at 150 µM [26]: 30.4%
inhibition at 150 µM [28]: 39.7%
inhibition at 150 µM [29]: 42%
CC50 at 216 h [30]: 624 µM
inhibition at 150 µM [31]: 47.3%
inhibition at 300 µM [32]: 56.6%
inhibition at 37.5 µM [33]: 14.1%

IC50 [9]: 378 µM
IC50 [27]: 229 µM
SMILES: COc1ccc(/C=C/C(=O)O/N=C/c2cccs2)cc1OC
inhibition at 150 µM [1]: 41.2%
inhibition at 150 µM [2]: 26.9%
Ratio CC50/IC50 [3]: 1.52
inhibition at 37.5 µM [4]: 18.6%
inhibition at 300 µM [5]: 47.6%
inhibition at 75 µM [6]: 15.3%
viability at 37.5 µM [7]: 114%
inhibition at 300 µM [8]: 35.4%
inhibition at 75 µM [10]: 7.04%
viability at 75 µM [11]: 101%
inhibition at 75 µM [12]: 29.6%
inhibition at 300 µM [13]: 14.3%
inhibition at 37.5 µM [14]: 19.8%
inhibition at 75 µM [15]: 28.4%
inhibition at 37.5 µM [16]: 17.4%
viability at 300 µM [17]: 97.7%
inhibition at 75 µM [18]: 22.6%
Ratio CC50/IC50 [19]: 2.51
viability at 150 µM [20]: 98.7%
inhibition at 300 µM [21]: 52.6%
inhibition at 37.5 µM [22]: 8.58%
inhibition at 37.5 µM [23]: 20.5%
inhibition at 300 µM [24]: 55%
inhibition at 75 µM [25]: 29.3%
inhibition at 150 µM [26]: 11.8%
inhibition at 150 µM [28]: 40.7%
inhibition at 150 µM [29]: 20.4%
CC50 at 216 h [30]: 574 µM
inhibition at 150 µM [31]: 42.8%
inhibition at 300 µM [32]: 52.3%
inhibition at 37.5 µM [33]: 0.63%
